This is an account of results in PubChem BioAssay.

What is called viability is a read-out of living cells in per cent, often relative to untreated cells. For orientation: inhibition means the drop in the measured response relative to a control, in per cent.

Unmarked numbers belong to inactive results. Results filed as inconclusive are left out. Calls of active or inactive are those of the source.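 How the source made its calls, unless noted: active means viability increase at or above a cutoff of the median across tested compounds plus 3 SD (cut at about 8.5% in these data, passing the limit was not always enough); inconclusive means some gains above the cutoff, reason not given; inactive means the rest.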

Experiment [1] is described as follows: S. cerevisiae growth inhibition in permissive medium (OD615), pilot counter-assay for S. cerevisiae lifespan shortening project, permissive growth control (AID 705;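 active means growth inhibition above 25% in both replicates, a cutoff set 3 SD above the mean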). The conditions noted are these: OD615, 24 h, at 10 µM, active compounds read high. The gist of the method:
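System: Engineered DeaD yeast | Buffer or medium: SC raffinose/galactose permissive medium | Doses: 10 µM single dose, 0.25% DMSO | Times: 24 h exposure, 30 °C | Measured by: OD615 turbidity read | Read-out: Yeast growth inhibition indicated by reduced 24 h OD615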

A short description of experiment [2]: S. cerevisiae growth inhibition in restrictive medium, OD615, pilot screen, restrictive growth control, yeast lifespan reduction project (AID 706;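 active means growth inhibition above a set limit, 3 SD over mean compound inhibition, in both replicates, cut at about 43% in these data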;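 further: modified DeaD lifespan yeast strain shifted to restrictive glucose medium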). The conditions noted are these: OD615, 48 h, at 10 µM, active compounds read high. A digest of the protocol:
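Assay system: engineered S. cerevisiae DeaD strain; Buffer or medium: CSMM-D glucose medium; Dosing: 10 µM compound, 0.25% DMSO; Times: cell pre-growth 4 h, compound exposure 48 h, 30 °C; Detection: absorbance (optical density) measured at 615 nm.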

The nature of experiment [3]: doxorubicin toxicity protection in MRP-1 cells – H69AR cells, CellTiter-Glo, duplicate, MRP-1 activator project, pilot screen (AID 807).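 Further: compound pretreatment 18-22 h then 72 h combined with doxorubicin; 0% = doxorubicin alone and 100% = vehicle without doxorubicin.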 The conditions noted are these: H69AR viability with doxorubicin, CellTiter-Glo luminescence; at 10 µM; active compounds read high. On the technique in general: In ATP-based viability assays light output follows the ATP content of the culture.

The nature of experiment [4]: viability of HCT116 without oncogenic beta-catenin – human colon tumor cells, pilot screen (AID 823;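 active means cell viability at or below a set limit in both duplicate runs, the limit being the all-compound median minus 4 SD, cut at about 23% in these data, passing the limit was not always enough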;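 further: 0% = wells killed by 20 µM Hyamine and 100% = untreated DMSO cell wells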). The conditions noted are these: HCT116 beta-catenin knockout viability, CellTiter-Glo, 60 h; at 10 µM; active compounds read low.
A short description of experiment [5]: viability of PTEN-null HCT116 cells – cell-based, HCT116 clonal line, CellTiter-Glo, pilot screen (AID 824;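 active means viability at or below 27.92% in each of two runs, the all-compound median minus 4 SD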;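 further: 0% = 20 µM Hyamine control and 100% = vehicle cell control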). The conditions noted are these: HCT116 PTEN-deleted viability, 60 h, at 10 µM, active compounds read low.
Experiment [6] is described as follows: RAM pathway blockade in budding yeast – dse1pr::URA3 reporter, 5-FOA selection, pilot screen (AID 869;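 active means inhibition over a set limit, the all-compound mean plus 3 SD, in both replicate runs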;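 further: 0% = DMSO wells with no growth and 100% = 10 µM 1-NA-PP1 with full growth; RAM network block rescues cells from 5-FOA so hits raise OD615 growth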). The conditions noted are these: S. cerevisiae dse1pr::URA3 5-FOA growth, OD615, 2 d; at 10 µM; active compounds read high; strain carries analog-sensitive mutant Cbk1 kinase.
Experiment [7] can be described thus: RAM signaling pathway blockade in yeast – S. cerevisiae, Pdr1DBD-CYC8 efflux-inhibited sensitized strain, primary screen (AID 1298;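 active means RAM network inhibition above 8.4% in each of two replicates, 3 SD over the compound average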;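 further: 0% = DMSO untreated cells without growth and 100% = 10 µM 1-NA-PP1 full growth; higher means more yeast growth rescued from 5-FOA killing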). The conditions noted are these: S. cerevisiae cbk1-as DSE1-URA3 strain, 5-FOA growth OD615, 2 d; at 50 µM; active compounds read high.

Regarding `COc1ccc(C(=O)/C=C/N2CCCCC2)cc1OC`, the growth inhibition in experiment [1] is 53.1% (active); in experiment [2], 74.3% (active). In addition, the viability increase in experiment [3] was -4.55%. Moreover, the viability was 77.8% in experiment [4] and 86.6% in experiment [5]. Also, the inhibition in experiment [6] is 0.145%. The RAM network inhibition in experiment [7] is -1.38%.

`CCCn1cc(S(=O)(=O)CC(=O)Nc2ccc(OC)cc2OC)c2ccccc21`: the growth inhibition in experiment [1] was -7.84%; in experiment [2] it was 6.44%. The viability increase in experiment [3] is -1.59%. For the same compound, the viability was 97.9% in experiment [4] and 96.4% in experiment [5]. Further, the inhibition in experiment [6] was 2.81%. Also, the RAM network inhibition in experiment [7] is -0.12%.

As for `CN(Cc1ccccc1)C(=O)COC(=O)c1ccc2c(c1)OCO2`, the growth inhibition in experiment [1] was -6.52%; in experiment [2], -18.6%. Also, the viability increase in experiment [3] is 0.42%. Moreover, the values for the viability in experiment [4] and in experiment [5] were 101% and 104%, respectively. Further, the inhibition in experiment [6] is 0.11%. For the same compound, the RAM network inhibition in experiment [7] is 0.88%.

As for `COc1ccc(OCCSc2ncnc3nc[nH]c23)cc1`, the growth inhibition in experiment [1] is 2.66%; in experiment [2], 22.4%. The viability increase in experiment [3] was -3.5%. Besides, the results for the viability in experiment [4] and in experiment [5] were 86.6% and 81.3%, respectively. Besides, the inhibition in experiment [6] is 3.27%. For the same compound, the RAM network inhibition in experiment [7] is 4.46%.

Regarding `O=C1c2ccccc2C(Nc2ccc3c(c2)OCCO3)N1c1ccccn1` (stereo unspecified), the growth inhibition is -10.6% in experiment [1] and -13.5% in experiment [2]. In addition, the viability increase in experiment [3] is -1.97%. Further, the viability in experiment [4] was 81.5%; in experiment [5] it was 85.6%. The inhibition in experiment [6] is 1.86%. Moreover, the RAM network inhibition in experiment [7] is 4.05%.

Turning to `COc1ccc(S(=O)(=O)Cc2ccc(C(=O)N3CCN(c4cccc(C)c4C)CC3)o2)cc1`, the growth inhibition was -1.63% in experiment [1] and -1.19% in experiment [2]. Moreover, the viability increase in experiment [3] is -5.44%. In addition, the viability in experiment [4] was 13% (active); in experiment [5] it was 17.6% (active). In experiment [6], the inhibition is 1.52%. Also, in experiment [7], the RAM network inhibition is 3.74%.

With `Cc1ccc(-c2nc3cccnc3o2)cc1NC(=O)COc1ccc(Cl)cc1C`, the growth inhibition is -19.4% in experiment [1] and -8.21% in experiment [2]. Further, the viability increase in experiment [3] was -8.36%. In addition, the viability is 17.5% (active) in experiment [4] and 4.66% (active) in experiment [5]. For the same compound, the inhibition in experiment [6] is 1.5%. Besides, in experiment [7], the RAM network inhibition is 8.1%.

For the compound `Cc1cccc(N2CCN(S(C)(=O)=O)CC2)c1C`, the growth inhibition in experiment [1] is -14.5%; in experiment [2] it was -14.1%. Besides, in experiment [3], the viability increase is -0.12%. The values for the viability in experiment [4] and in experiment [5] were 108% and 95.3%, respectively. Also, the inhibition in experiment [6] was 0.76%. In addition, in experiment [7], the RAM network inhibition is 5.4%.

As to `OC(COc1ccc2ccccc2c1)CN1CCN(c2ccc(F)cc2)CC1` (stereo unspecified), the growth inhibition in experiment [1] was 3.06%; in experiment [2] it was -5.26%. Moreover, the viability increase in experiment [3] is -4.36%. Further, the figures for the viability in experiment [4] and in experiment [5] were 81.7% and 84.4%, respectively. Moreover, in experiment [6], the inhibition is 1.09%. Further, in experiment [7], the RAM network inhibition is 1.23%.

`COc1cccc(CNC(=O)CN(c2cc(C)cc(C)c2)S(=O)(=O)c2c(C)noc2C)c1`: the growth inhibition is -6.25% in experiment [1] and -3.9% in experiment [2]. In addition, in experiment [3], the viability increase was -2.41%. Further, the viability in experiment [4] was 90.3%; in experiment [5] it was 90.4%. Also, in experiment [6], the inhibition was 1.34%. Also, the RAM network inhibition in experiment [7] was 7.12%.

`Cn1c(=O)oc2cc(S(=O)(=O)NCCN3CCc4ccccc4C3)ccc21`: the growth inhibition in experiment [1] was -14.3%; in experiment [2], -10.7%. Also, the viability increase in experiment [3] is -3.63%. The viability in experiment [4] is 98.5%; in experiment [5], 89.9%. Also, the inhibition in experiment [6] is 1.6%. In addition, the RAM network inhibition in experiment [7] was 0.61%.

Regarding `Cc1cc(Nc2ccc(Br)cc2F)n2nc(C)nc2n1`, the figures for the growth inhibition in experiment [1] and in experiment [2] were -19.2% and -14.2%, respectively. Further, the viability increase in experiment [3] was -4.07%. In addition, the viability in experiment [4] was 88.3%; in experiment [5], 86%. In addition, the inhibition in experiment [6] was 0.87%. The RAM network inhibition in experiment [7] was -0.15%.

Consider `O=C(c1c(F)cccc1F)N1CCN(c2cccc(C(F)(F)F)c2)CC1`, for which the growth inhibition in experiment [1] is -7.33%; in experiment [2], -6.87%. Further, the viability increase in experiment [3] is 2.86%. In addition, the viability in experiment [4] was 83.8%; in experiment [5] it was 82.1%. In addition, in experiment [6], the inhibition is 0.955%. In addition, in experiment [7], the RAM network inhibition is 4.98%.

With `Clc1ccc(C2CC(c3cccs3)n3ncnc3N2)c(Cl)c1` (stereo unspecified), the growth inhibition is -5.32% in experiment [1] and 17.4% in experiment [2]. Further, the viability increase in experiment [3] was -4.06%. Further, the viability in experiment [4] is 78.7%; in experiment [5], 69.3%. In addition, the inhibition in experiment [6] was 2.1%. For the same compound, the RAM network inhibition in experiment [7] is 2.15%.

Turning to `Cc1cccc(NC(=O)c2ccccc2Br)n1`, the growth inhibition in experiment [1] is 4.2%; in experiment [2], 24%. For the same compound, the viability increase in experiment [3] was -3.61%. In addition, the viability is 103% in experiment [4] and 94% in experiment [5]. In addition, the inhibition in experiment [6] was 0.97%. The RAM network inhibition in experiment [7] is 2.02%.

On to `CCOC(=O)c1cc2c(=O)n3cccc(C)c3nc2n(CCCOC)c1=NC(=O)c1cccnc1`, for which the values for the growth inhibition in experiment [1] and in experiment [2] were -11.3% and -9.9%, respectively. For the same compound, the viability increase in experiment [3] is -4.94%. The viability was 92.5% in experiment [4] and 92.2% in experiment [5]. Moreover, the inhibition in experiment [6] is 0.515%. For the same compound, the RAM network inhibition in experiment [7] is 6.01%.

For the compound `Cc1ccc(O)c(NC(=O)CCC2CCCCC2)c1`, the growth inhibition was -1.6% in experiment [1] and 1.04% in experiment [2]. In addition, the viability increase in experiment [3] was -3.63%. The viability in experiment [4] is 89.4%; in experiment [5] it was 84.5%. Also, the inhibition in experiment [6] was 4.25%. The RAM network inhibition in experiment [7] was 4.08%.

Turning to `CSc1nnc(Cn2c(=O)sc3ccccc32)n1CCc1ccccc1`, the growth inhibition in experiment [1] is 3.19%; in experiment [2], 9.71%. Moreover, in experiment [3], the viability increase is -1.75%. Moreover, the viability in experiment [4] is 92.2%; in experiment [5], 83.3%. Moreover, in experiment [6], the inhibition is 2.35%. In addition, the RAM network inhibition in experiment [7] was 6.93%.
